Screening data (PubChem)
A selection: hits, their analogues and other compounds. The true share with any hit is near 3.5%.
RGS4 block – human RGS4 inhibition; P49798; HEK293 M3R/RGS4 inducible, Fluo-4 calcium flux; active compounds read high; triggered by carbachol at its EC20; B-score at 10 µM; 310,000 compounds, 0.45% hits;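 active = B-score, a plate-corrected calcium signal, over three deviations above library mean, with baseline fluorescence within five deviations of library mean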;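 note: RGS4 expression induced by doxycycline in cells with stable M3 receptor; B-score is computed from the integrated fluorescence ratio over baseline after carbachol; higher B-score means a larger calcium signal and so more RGS4 inhibition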
Target sequence (P49798 whole entry, looked up): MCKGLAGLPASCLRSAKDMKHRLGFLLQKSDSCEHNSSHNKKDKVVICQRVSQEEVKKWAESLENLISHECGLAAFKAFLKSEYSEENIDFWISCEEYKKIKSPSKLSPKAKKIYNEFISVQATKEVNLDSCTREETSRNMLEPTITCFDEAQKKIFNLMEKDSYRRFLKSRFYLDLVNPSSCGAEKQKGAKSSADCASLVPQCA
MrgX1 ag – agonists of human MrgX1 receptor | B-score at 10 µM | Q96LB2 | MrgX1-HEK293 cells, Fluo-4 calcium fluorescence, agonist mode; active compounds read high | 310,000 compounds, 0.44% hits;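 active = calcium response B-score plate-corrected fluorescence ratio at least 3 library SD, with starting fluorescence B-score inside 5 SD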
Target sequence (Q96LB2 whole entry, looked up): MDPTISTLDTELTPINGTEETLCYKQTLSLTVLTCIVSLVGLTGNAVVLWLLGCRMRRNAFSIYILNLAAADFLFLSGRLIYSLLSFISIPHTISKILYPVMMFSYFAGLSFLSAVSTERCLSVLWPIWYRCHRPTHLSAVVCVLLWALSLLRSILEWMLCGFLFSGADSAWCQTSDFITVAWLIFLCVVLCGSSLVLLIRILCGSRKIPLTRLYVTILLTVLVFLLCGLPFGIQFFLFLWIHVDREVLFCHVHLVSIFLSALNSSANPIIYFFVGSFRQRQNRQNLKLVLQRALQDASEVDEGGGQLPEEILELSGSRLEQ
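Test system: Stable human MrgX1 HEK293 cell line | Schedule: Overnight plating before 1 h dye loading | Read-out basis: Baseline-normalised fluorescence change ratio, B-scored | Detection: Kinetic calcium dye fluorescence, Fluo-4 NW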
MrgX1 antag – antagonists of human MrgX1 receptor; MRGX1-HEK293 calcium flux, Fluo-4, BAM8-22 antagonism; active compounds read low; B-score at 10 µM; 310,000 compounds, 1.3% hits; AID 588676;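 active = calcium-response B-score plate-corrected more than 3 library SD below zero, starting fluorescence within 5 deviations, no agonist response on first addition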;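 note: peak minus trough fluorescence over baseline after final BAM8-22 challenge near maximal dose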
RGS4 pot – RGS4 potentiation or activation. HEK293 M3R/inducible RGS4, carbachol calcium flux Fluo4; active compounds read low. B-score at 10 µM. 310,000 compounds, 0.92% hits;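 active = B-score of the integrated calcium signal more than 4 SD below the library mean, with starting fluorescence not abnormally high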;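 note: negative B-score means reduced calcium response which marks RGS4 activation or potentiation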
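System – HEK293 FlpIn-TREx cells, stable M3R, doxycycline-inducible RGS4 · Reagent – ECmax carbachol challenge · Times – compound preincubation 20 min at room temperature before agonist · Technique – Fluo4 fluorescence kinetic imaging of calcium · Measure – B score of integrated Fluo4 ratio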
MrgX1 PAM – allosterically activates human MrgX1 receptor signaling | Q96LB2 | MrgX1-HEK293, Fluo-4 calcium flux, FDSS; active compounds read high | B-score at 10 µM | 310,000 compounds, 0.63% hits;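 active = plate-corrected calcium response at least 3 library SD above typical, normal starting fluorescence, not activating the receptor alone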;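 note: compound read alongside a low EC10 to EC30 dose of BAM8-22 agonist; peak minus trough fluorescence over baseline measured at the second addition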
MrgX1 antag conf – human MrgX1 receptor antagonism, re-confirmation screen; shares compounds with MrgX1 antag; MrgX1-HEK293, BAM8-22 calcium flux, Fluo-4; active compounds read low; remaining BAM8-22 calcium response % of control (active compounds read low), % at 10 µM; 2,300 compounds, 19% hits;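 active = remaining agonist calcium response no higher than 100% minus 3 SD of agonist-only control wells, with starting fluorescence near control levels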;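 note: agonist BAM8-22 given at a near maximal EC90 to ECmax level; peak minus minimum fluorescence divided by baseline after agonist addition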
HEK293 Ca flux – activity in parental HEK293 cells lacking MrgX1; AID 624111; shares compounds with MrgX1 antag; 4,000 compounds, 2% hits; fluorescence ratio F(max-min)/F0 at 10 µM; Fluo-4 calcium fluorescence, FDSS;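 active = duplicate-averaged calcium fluorescence ratio at least three times the standard deviation of buffer wells, a nonspecific response in parental cells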
HEK293 Ca counter – MrgX1 allosteric activator counter-screen hit in parental HEK293 cells; shares compounds with MrgX1 antag; fluorescence ratio F(max-min)/F0 at 10 µM; parental HEK293 calcium flux, Fluo-4 fluorescence ratio; active compounds read high; 4,000 compounds, 0.4% hits;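 active = calcium fluorescence ratio, averaged over duplicates, at least 3 SD of the buffer-well ratio, meaning a nonspecific response in receptor-free cells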;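 note: untransfected parental HEK293 lacking MrgX1 used as counterscreen for MrgX1 allosteric activators; fluorescence change taken during the second addition on a kinetic imager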
HEK293 Ca cntr2 – activity in parental HEK293 cells lacking MrgX1 receptor. Fluo-4 calcium fluorescence (FDSS); active compounds read high. fluorescence ratio F(max-min)/F0 at 10 µM. 4,000 compounds, 8.7% hits. shares compounds with MrgX1 antag;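 active = calcium fluorescence ratio at least three times the spread of buffer wells, meaning a non-specific response in parental cells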
An asterisk follows results filed as active; i = inactive; x = no result given.

SMILES	RGS4 block	MrgX1 ag	MrgX1 antag	RGS4 pot	MrgX1 PAM	MrgX1 antag conf	HEK293 Ca flux	HEK293 Ca counter	HEK293 Ca cntr2
CC(=O)c1ccc(OCC(=O)NC2CCS(=O)(=O)C2)cc1 (stereo not given)	i	i	i	i	i	x	x	x	x
C#CCN(C#N)c1nc(NCC)nc(NC(C)C)n1	i	i	i	i	i	x	x	x	x
CC1=C(C#N)C(=O)N(C2CCS(=O)(=O)C2)C(=O)/C1=C\c1ccc(C)o1 (stereo not given)	i	i	i	i	i	x	x	x	x
CCOC(=O)/C(N=Nc1ccc2c(c1)OCO2)=C(\C)O	i	i	i	i	i	x	x	x	x
Cc1cc(NC(=O)CNC(=O)C2CCCCC2)no1	x	i	-5.3*	x	i	i	i	i	i
COc1ccccc1-n1c(SCC(=O)NCC2CCCO2)nc2c([nH]c3ccccc32)c1=O (stereo not given)	i	i	i	i	i	x	x	x	x
CCC1CCCCN1CCCNC(=O)c1cn(CC)c2ccc(S(=O)(=O)N(C)C3CCCCC3)cc2c1=O (stereo not given)	i	i	i	i	i	x	x	x	x
CC1Cc2ccccc2N1C(=O)CSc1nnc(Cn2nnc3ccccc32)n1C (stereo not given)	i	i	-6.9*	i	i	i	i	i	i
O=C(CNc1ccc(Cl)cc1)c1ccc(Br)cc1	i	i	i	i	i	x	x	x	x
CC(C)OCCCNC(=O)Cn1ccc2cc(S(=O)(=O)N3CCCCC3)ccc21	i	i	i	i	i	x	x	x	x
CCO[C@@H]1OC(C(=O)Nc2ccccc2)=C[C@H](c2ccc(Br)cc2)[C@H]1CCCO	i	i	-10*	i	i	i	i	i	i
O=C(c1cc(COc2ccc(F)cc2Cl)on1)N1CCCCC1c1cccnc1 (stereo not given)	i	i	i	i	i	x	x	x	x
O=C(Nc1nc(-c2cccs2)cs1)c1ccc(Cl)cc1	i	i	i	i	i	x	x	x	x
CCCCOC(=O)c1ccc(NC(=O)c2c(N)n(C)c(=O)[nH]c2=O)cc1	i	i	i	i	i	x	x	x	x
Cc1ccc2[nH]c(-c3cccc(F)c3)cc(=O)c2c1	i	i	-4.6*	i	i	i	i	i	i
COc1ccc2c(c1)OC[C@H]1[C@H]2N2C(=O)c3cc(Br)ccc3NC(=O)[C@@]2(C)[C@H]1c1ccccc1	x	i	-7.6*	x	i	79%*	i	i	i
CC1(C)Cc2c(C#N)c(N)n(-c3ccccc3)c(=O)c2CO1	i	i	-13*	i	i	i	i	i	i
CCCCCCN(C(=O)CCCCCN1C(=O)NC(c2ccc(-c3ccccc3)cc2)C(C(=O)OCc2ccccc2)=C1C)C(C(=O)NCCCC)c1ccccc1 (stereo not given)	i	x	x	i	x	x	x	x	x
CCCc1cc(=O)n2[nH]c(NCc3cccs3)nc2n1	i	i	-11*	i	i	i	i	i	i
COc1ccc(C(C)=O)cc1CSCCC#N	i	i	i	i	i	x	x	x	x
N#Cc1sc2nc(-c3ccccc3)cc(-c3ccco3)c2c1N	i	i	-10*	i	i	i	i	i	i
CC(=O)c1ccccc1C(=O)N1CCCC(N2CCN(Cc3ccc4c(c3)OCO4)CC2)C1 (stereo not given)	i	i	i	i	i	x	x	x	x
CC(C)[C@H](NS(=O)(=O)c1ccc(Cl)cc1)C(=O)OCC(=O)NCCN1C(=O)CSC1=O	i	i	i	i	i	x	x	x	x
Cc1ccccc1NC(=O)CCN1CCCCCC1	i	i	-6.1*	i	i	i	i	i	i
COC(=O)C(Cc1ccccc1)NC(=O)c1cc(=O)[nH]c2ccccc12 (stereo not given)	i	i	-4.7*	i	i	i	i	i	i
SMILES	RGS4 block	MrgX1 ag	MrgX1 antag	RGS4 pot	MrgX1 PAM	MrgX1 antag conf	HEK293 Ca flux	HEK293 Ca counter	HEK293 Ca cntr2
Cc1ccc(C)c(Oc2cc(F)nc(N)n2)c1	i	i	i	i	i	x	x	x	x
O=C(CNc1cccc(S(=O)(=O)N2CCOCC2)c1)Nc1ccccc1F	i	i	-5.1*	i	i	i	i	i	i
CCC(=O)Nc1ccc(NC(=O)CSc2nnnn2Cc2ccccc2)cc1C	i	x	x	i	x	x	x	x	x
O=C(Nc1cccc(F)c1)Nc1ccnn1C1CCN(C(=O)c2cscn2)CC1	i	i	-7.3*	i	i	i	i	i	i
CCN1CCN(C(=O)CN(c2cc(OC)ccc2OC)S(C)(=O)=O)CC1	i	i	i	i	i	x	x	x	x
COc1ccc(-c2csc(NC(=O)c3ccccc3NS(=O)(=O)c3ccc(C)cc3)n2)cc1	i	i	-9*	i	i	61%*	i	i	i
CC1CC(=O)c2cnc(NCc3ccco3)nc2C1 (stereo not given)	i	i	-7.2*	i	i	i	i	i	i
CCc1ccc(OC(C)C(=O)Nc2ccc(S(=O)(=O)Nc3nccs3)cc2)cc1 (stereo not given)	i	i	-6.5*	i	i	74%*	i	i	46*
Cc1ccc(C2=NC(C)(C)N=C2SCC(=O)Nc2ccc(Cl)cc2)cc1	i	i	-5.7*	i	i	i	i	i	i
O=C(Nc1cccc(F)c1)Nc1cccc(Cl)c1	i	i	-5.1*	i	i	65%*	i	i	i
CC(=O)Nc1ccc(S(=O)(=O)Nc2nc3ccccc3nc2Nc2ccc(N)cc2)cc1	i	i	-6.2*	i	i	75%*	i	i	i
COc1ccc(C(=O)O/N=C/c2ccc(S(=O)(=O)c3ccc(Cl)cc3)nc2)cc1	i	i	i	i	i	x	x	x	x
O=C1CCC(=O)N1CN(C(=O)c1ccco1)c1ccccc1	i	i	-6.6*	i	i	i	i	i	i
COc1nc(Nc2ccccc2F)nc(OC)n1	i	i	-8.1*	i	i	i	i	i	i
COc1ccc(C(C(=O)NC(C)(C)C)N(C(=O)CCC(=O)Nc2cc(C)on2)c2ccccc2F)cc1 (stereo not given)	i	i	i	i	i	x	x	x	x
